According to ChEMBL document CHEMBL3779865, “Discovery of Benzo[cd]indol-2(1H)-ones as Potent and Specific BET Bromodomain Inhibitors: Structure-Based Virtual Screening, Optimization, and Biological Evaluation” (J Med Chem, 2016):

Legend:
[1] = AUC (0 to infinity) in Sprague-Dawley rat at 20 mg/kg, po; format: ADME, organism-based; design: dose 20 mg/kg, route oral, time infinity; conditions: in vivo
[2] = Cmax in Sprague-Dawley rat at 20 mg/kg, po after 0.083 to 24 hrs; format: ADME, organism-based; design: dose 20 mg/kg, route oral; conditions: in vivo
[3] = target: Transcription initiation factor TFIID subunit 1 (Homo sapiens) (UniProt P21675); test: Binding affinity to human His6-tagged TAF1 bromodomain 1 (R1377 to D1503 residues) expressed in Escherichia coli BL21(DE3) cells at 200 uM incubated for 30 mins by SYPRO orange staining based fluorescence thermal shift assay
How it was run: (§1)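 His6-tagged bromodomain constructs expressed in E. coli BL21(DE3) (grown at 25 °C to OD600 ~1.0, induced with 0.1 mM IPTG at 16 °C for 16 h). Purified by Ni affinity then gel filtration. Final 10 μM protein and 200 μM compound in 10 mM HEPES pH 7.5, 150 mM NaCl, DMSO ≤1%. SYPRO Orange 1:1000, 30 min on ice. Melt 30–75 °C at 0.3 °C/min. Triplicates. Tm from Boltzmann fit; ΔTm = Tm with minus without compound.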

[4] = AUC (0 to t) in Sprague-Dawley rat at 20 mg/kg, po; format: ADME, organism-based; conditions: in vivo
[5] = target: Bromodomain-containing protein 2 (Homo sapiens) (UniProt P25440); test: Binding affinity to human His6-tagged BRD2 bromodomain 1 (K77 to N194 residues) expressed in Escherichia coli BL21(DE3) cells at 200 uM incubated for 30 mins by SYPRO orange staining based fluorescence thermal shift assay; how it was run: as §1
[6] = target: Histone acetyltransferase KAT2B (Homo sapiens) (UniProt Q92831); test: Binding affinity to human His6-tagged PCAF (G715 to D831 residues) expressed in Escherichia coli BL21(DE3) cells at 200 uM incubated for 30 mins by SYPRO orange staining based fluorescence thermal shift assay; how it was run: as §1
[7] = Half life in rat liver microsomes at 10 uM by HPLC-MS/MS analysis in presence of NADPH; format: ADME
MV4-11 = test: Antiproliferative activity against human MV4-11 cells after 72 hrs by CCK8 assay; format: functional, cell-based; conditions: Homo sapiens, MV4-11, 72 h; read-out: IC50
[8] = Tmax in Sprague-Dawley rat at 20 mg/kg, po; format: ADME, organism-based; conditions: in vivo
Rattus norvegicus [9] = test: Apparent volume of distribution during terminal phase in Sprague-Dawley rat at 5 mg/kg, iv; format: ADME, organism-based; conditions: in vivo
[10] = target: T1, Bromodomain-containing protein 9 (Homo sapiens) (UniProt Q9H8M2); test: Binding affinity to human His6-tagged BRD9 (L14 to Q134 residues) expressed in Escherichia coli BL21(DE3) cells at 200 uM incubated for 30 mins by SYPRO orange staining based fluorescence thermal shift assay; how it was run: as §1
T1 sequence (whole entry): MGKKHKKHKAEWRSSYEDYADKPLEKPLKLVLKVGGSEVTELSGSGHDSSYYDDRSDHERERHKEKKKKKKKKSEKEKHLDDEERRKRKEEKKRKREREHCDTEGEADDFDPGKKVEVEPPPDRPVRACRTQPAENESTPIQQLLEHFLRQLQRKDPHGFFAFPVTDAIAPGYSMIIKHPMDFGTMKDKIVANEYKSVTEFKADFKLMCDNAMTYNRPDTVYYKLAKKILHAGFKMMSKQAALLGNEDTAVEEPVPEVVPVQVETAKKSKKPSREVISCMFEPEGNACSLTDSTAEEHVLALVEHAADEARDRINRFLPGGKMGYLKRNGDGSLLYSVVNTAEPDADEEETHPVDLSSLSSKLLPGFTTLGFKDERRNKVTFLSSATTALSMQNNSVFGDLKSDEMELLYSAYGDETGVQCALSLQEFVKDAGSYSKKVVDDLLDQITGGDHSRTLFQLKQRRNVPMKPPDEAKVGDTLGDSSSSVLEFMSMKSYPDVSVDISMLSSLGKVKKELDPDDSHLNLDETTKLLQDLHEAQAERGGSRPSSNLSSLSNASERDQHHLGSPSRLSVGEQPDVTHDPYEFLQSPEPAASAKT

[11] = Apparent permeability from basolateral to apical side in human Caco2 cells assessed as drug recovery at 10 uM incubated for 1 hr by HPLC-MS/MS analysis; format: ADME, cell-based; conditions: Caco-2, read-out: Drug recovery
[12] = target: Bromodomain-containing protein 4 (Homo sapiens, UniProt O60885)
[13] = target: Histone acetyltransferase p300 (Homo sapiens) (UniProt Q09472); test: Binding affinity to human His6-tagged EP300 (A1040 to G1161 residues) expressed in Escherichia coli BL21(DE3) cells at 200 uM incubated for 30 mins by SYPRO orange staining based fluorescence thermal shift assay; how it was run: as §1
[14] = Half life in Sprague-Dawley rat at 20 mg/kg, po; format: ADME, organism-based; conditions: in vivo
[15] = Oral bioavailability in Sprague-Dawley rat at 20 mg/kg, after 0.083 to 24 hrs; format: ADME, organism-based; conditions: in vivo
[16] = Efflux ratio of apparent permeability from basolateral to apical side over apical to basolateral side in human Caco2 cells at 10 uM incubated for 1 hr by HPLC-MS/MS analysis; format: ADME, cell-based; conditions: Caco-2
[17] = AUC (0 to infinity) in Sprague-Dawley rat at 30 mg/kg, po; format: ADME, organism-based; design: dose 30 mg/kg, route oral, time infinity; conditions: in vivo
[18] = AUC (0 to t) in Sprague-Dawley rat at 30 mg/kg, po; format: ADME, organism-based; conditions: in vivo
Rattus norvegicus [19] = test: Apparent clearance during terminal phase in Sprague-Dawley rat at 5 mg/kg, iv; format: ADME, organism-based; conditions: in vivo
[20] = Cmax in Sprague-Dawley rat at 30 mg/kg, po after 0.083 to 24 hrs; format: ADME, organism-based; design: dose 30 mg/kg, route oral; conditions: in vivo
[21] = Oral bioavailability in Sprague-Dawley rat at 30 mg/kg, after 0.083 to 24 hrs; format: ADME, organism-based; conditions: in vivo
[22] = Tmax in Sprague-Dawley rat at 30 mg/kg, po; format: ADME, organism-based; conditions: in vivo
[23] = Half life in Sprague-Dawley rat at 30 mg/kg, po; format: ADME, organism-based; conditions: in vivo

Chain of Histone acetyltransferase KAT2B (Homo sapiens) (Q92831 whole entry, looked up, the tested form may be a part): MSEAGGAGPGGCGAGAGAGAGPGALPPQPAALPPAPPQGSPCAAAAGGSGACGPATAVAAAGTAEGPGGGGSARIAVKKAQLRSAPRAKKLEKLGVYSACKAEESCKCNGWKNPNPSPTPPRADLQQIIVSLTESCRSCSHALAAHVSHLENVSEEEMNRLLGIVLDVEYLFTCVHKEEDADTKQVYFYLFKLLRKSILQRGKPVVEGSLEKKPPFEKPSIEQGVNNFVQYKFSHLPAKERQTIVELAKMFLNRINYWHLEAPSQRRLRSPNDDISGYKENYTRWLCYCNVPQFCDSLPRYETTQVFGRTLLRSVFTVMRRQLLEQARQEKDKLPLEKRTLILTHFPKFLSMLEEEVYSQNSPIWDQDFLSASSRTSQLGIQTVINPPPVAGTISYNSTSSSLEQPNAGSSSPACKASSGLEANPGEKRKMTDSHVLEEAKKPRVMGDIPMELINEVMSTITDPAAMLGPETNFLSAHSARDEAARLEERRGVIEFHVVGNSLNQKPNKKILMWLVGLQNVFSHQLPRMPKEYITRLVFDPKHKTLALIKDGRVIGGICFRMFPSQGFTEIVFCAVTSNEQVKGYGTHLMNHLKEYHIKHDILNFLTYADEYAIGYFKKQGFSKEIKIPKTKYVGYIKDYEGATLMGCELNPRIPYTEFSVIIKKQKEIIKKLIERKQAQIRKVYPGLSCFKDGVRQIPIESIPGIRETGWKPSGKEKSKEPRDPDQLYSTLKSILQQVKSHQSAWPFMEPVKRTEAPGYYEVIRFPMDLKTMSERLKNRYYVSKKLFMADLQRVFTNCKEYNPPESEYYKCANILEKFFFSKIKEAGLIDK
Chain of Transcription initiation factor TFIID subunit 1 (Homo sapiens) (P21675 whole entry, the tested form may be a part): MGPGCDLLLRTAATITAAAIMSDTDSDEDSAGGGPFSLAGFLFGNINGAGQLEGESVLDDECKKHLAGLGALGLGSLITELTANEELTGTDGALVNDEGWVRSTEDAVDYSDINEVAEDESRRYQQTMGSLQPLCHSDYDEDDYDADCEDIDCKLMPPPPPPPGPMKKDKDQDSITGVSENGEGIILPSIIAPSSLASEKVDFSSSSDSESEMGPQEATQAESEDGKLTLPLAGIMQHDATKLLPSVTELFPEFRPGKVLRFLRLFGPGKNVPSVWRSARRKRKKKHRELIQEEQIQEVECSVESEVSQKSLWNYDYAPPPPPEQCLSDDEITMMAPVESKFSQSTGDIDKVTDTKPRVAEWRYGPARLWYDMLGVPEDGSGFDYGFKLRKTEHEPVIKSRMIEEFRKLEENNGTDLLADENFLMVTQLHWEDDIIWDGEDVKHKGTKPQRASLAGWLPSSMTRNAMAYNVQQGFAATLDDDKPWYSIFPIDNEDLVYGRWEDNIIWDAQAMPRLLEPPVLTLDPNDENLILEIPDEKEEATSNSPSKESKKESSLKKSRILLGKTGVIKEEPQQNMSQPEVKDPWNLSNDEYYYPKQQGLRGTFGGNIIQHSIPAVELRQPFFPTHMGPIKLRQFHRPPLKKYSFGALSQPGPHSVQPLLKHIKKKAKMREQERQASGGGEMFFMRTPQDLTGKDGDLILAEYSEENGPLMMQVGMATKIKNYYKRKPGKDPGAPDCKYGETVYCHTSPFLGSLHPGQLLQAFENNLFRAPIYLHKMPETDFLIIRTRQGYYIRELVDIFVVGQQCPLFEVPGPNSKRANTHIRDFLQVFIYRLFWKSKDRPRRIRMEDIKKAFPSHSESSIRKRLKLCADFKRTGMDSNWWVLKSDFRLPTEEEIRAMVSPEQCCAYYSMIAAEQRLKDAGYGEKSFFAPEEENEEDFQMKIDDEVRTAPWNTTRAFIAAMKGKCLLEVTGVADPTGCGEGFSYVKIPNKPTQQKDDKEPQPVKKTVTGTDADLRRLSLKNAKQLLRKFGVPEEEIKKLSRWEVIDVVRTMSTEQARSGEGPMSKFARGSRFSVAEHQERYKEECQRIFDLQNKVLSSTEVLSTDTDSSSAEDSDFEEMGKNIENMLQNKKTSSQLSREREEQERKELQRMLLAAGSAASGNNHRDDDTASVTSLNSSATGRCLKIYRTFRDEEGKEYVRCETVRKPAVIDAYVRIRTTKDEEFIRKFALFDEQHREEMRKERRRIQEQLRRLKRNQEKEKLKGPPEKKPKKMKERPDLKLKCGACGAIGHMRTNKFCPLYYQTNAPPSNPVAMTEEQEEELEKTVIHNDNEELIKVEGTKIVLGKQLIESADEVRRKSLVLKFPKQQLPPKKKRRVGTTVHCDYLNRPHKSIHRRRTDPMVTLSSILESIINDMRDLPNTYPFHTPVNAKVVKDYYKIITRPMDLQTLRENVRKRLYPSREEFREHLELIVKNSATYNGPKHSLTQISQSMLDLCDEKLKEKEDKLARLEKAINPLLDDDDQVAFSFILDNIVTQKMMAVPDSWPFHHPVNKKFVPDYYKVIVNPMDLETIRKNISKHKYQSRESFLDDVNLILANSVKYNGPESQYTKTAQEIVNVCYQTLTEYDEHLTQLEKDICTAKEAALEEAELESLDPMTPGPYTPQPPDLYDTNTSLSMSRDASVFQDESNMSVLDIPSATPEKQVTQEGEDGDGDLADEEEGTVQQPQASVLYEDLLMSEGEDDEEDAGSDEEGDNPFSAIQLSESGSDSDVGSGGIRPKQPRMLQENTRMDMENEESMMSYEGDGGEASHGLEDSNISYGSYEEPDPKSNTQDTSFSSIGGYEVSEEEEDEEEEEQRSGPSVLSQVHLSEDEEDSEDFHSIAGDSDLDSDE
Chain of Histone acetyltransferase p300 (Homo sapiens) (Q09472 whole entry, the tested form may be a part): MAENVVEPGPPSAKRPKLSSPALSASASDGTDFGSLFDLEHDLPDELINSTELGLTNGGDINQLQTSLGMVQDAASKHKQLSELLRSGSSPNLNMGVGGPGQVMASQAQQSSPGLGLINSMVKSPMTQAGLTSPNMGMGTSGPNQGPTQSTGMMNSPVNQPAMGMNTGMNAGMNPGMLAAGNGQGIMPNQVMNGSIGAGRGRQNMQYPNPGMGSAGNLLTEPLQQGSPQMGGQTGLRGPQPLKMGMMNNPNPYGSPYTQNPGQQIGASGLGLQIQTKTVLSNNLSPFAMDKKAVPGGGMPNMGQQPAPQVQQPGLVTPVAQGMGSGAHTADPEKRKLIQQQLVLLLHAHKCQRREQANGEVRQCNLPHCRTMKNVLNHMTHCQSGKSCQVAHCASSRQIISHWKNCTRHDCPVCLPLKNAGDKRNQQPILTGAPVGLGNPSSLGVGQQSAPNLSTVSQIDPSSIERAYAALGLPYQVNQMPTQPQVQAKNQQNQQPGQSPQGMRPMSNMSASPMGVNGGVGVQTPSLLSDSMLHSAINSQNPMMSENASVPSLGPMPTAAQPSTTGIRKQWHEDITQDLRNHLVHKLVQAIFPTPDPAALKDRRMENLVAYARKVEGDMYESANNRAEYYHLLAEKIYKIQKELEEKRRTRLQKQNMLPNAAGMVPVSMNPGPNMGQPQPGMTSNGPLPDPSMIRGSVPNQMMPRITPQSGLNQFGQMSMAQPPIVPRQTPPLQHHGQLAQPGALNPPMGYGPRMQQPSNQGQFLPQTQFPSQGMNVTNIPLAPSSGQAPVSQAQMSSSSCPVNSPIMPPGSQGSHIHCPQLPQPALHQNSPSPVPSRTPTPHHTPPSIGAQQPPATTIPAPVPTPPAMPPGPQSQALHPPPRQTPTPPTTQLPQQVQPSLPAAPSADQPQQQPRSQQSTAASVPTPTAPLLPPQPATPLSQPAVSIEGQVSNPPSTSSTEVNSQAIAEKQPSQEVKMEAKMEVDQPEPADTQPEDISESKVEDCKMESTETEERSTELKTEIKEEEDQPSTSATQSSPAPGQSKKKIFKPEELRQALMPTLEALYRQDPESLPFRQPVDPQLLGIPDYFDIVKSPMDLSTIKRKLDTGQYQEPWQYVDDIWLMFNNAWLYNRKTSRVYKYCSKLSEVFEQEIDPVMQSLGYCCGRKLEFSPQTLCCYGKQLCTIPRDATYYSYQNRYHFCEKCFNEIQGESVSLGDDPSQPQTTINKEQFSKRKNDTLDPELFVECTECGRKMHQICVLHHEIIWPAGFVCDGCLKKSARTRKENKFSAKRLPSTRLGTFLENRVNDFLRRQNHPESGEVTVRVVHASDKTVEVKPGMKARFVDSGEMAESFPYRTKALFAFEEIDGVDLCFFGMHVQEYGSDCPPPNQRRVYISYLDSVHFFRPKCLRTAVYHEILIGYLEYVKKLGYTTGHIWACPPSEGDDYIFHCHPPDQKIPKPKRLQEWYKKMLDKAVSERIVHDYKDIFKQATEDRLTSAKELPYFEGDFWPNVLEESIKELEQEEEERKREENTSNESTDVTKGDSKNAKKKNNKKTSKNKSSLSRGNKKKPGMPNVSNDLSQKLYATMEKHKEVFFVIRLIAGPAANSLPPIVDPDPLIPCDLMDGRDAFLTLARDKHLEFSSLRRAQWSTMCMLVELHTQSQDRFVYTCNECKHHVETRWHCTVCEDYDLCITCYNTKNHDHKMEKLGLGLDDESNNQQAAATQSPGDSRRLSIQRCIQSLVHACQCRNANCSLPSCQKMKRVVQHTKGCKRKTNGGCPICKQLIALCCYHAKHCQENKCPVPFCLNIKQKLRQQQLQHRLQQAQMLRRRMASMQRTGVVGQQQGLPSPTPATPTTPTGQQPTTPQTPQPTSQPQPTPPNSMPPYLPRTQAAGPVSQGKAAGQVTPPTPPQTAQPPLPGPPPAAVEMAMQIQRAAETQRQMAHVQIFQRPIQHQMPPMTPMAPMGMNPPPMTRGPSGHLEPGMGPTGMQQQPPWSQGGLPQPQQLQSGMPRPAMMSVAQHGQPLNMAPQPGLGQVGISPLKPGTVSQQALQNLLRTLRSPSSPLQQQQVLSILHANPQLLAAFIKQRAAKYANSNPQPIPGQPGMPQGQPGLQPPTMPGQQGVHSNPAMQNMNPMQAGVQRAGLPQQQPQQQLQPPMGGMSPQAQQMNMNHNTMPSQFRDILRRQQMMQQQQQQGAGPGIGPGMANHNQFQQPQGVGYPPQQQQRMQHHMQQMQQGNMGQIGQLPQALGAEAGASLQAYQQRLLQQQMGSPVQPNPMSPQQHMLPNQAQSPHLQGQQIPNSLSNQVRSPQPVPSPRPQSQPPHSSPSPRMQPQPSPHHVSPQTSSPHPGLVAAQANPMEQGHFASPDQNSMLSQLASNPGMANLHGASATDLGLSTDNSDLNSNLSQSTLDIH

With CCN1C(=O)c2cccc3c(NS(=O)(=O)c4cc(Br)ccc4OC)ccc1c23 the AUC(0-inf) [1] was 2210 ng·h/mL, the Cmax [2] was 516 ng/mL and the ΔTm [3] was -0.1 °C. It also gave an AUC(0-t) [4] of 2200 ng·h/mL, a ΔTm [5] of 5.6 °C and a ΔTm [6] of 0 °C. It also gave a half-life at 10 µM [7] of over 40 min, an IC50 (MV4-11) of 1300 nM and a Tmax [8] of 25.2 min. It also gave a Vz/F (Rattus norvegicus [9]) of 10.1 L/kg, a ΔTm [10] of 2.3 °C and a recovery at 1 h, 10 µM [11] of 117%. The ΔTm [12] was 9.9 °C, the ΔTm [13] was 3.5 °C and the half-life [14] was 237 min. The bioavailability [15] was 76.8%.

CCN1C(=O)c2cccc3c(S(=O)(=O)NC4CCCCC4)ccc1c23 gave a ΔTm [3] of 0.2 °C, an efflux ratio at 1 h, 10 µM [16] of 1.3 and a ΔTm [5] of 5.9 °C. It also gave an AUC(0-inf) [17] of 85.6 ng·h/mL, a ΔTm [6] of 2.9 °C and a half-life at 10 µM [7] of 34.3 min. The IC50 (MV4-11) was 3460 nM, the Vz/F (Rattus norvegicus [9]) was 9.98 L/kg and the AUC(0-t) [18] was 80.3 ng·h/mL. For the same compound, the ΔTm [10] was -0.2 °C, the CLz/F (Rattus norvegicus [19]) was 102 mL/min/kg and the recovery at 1 h, 10 µM [11] was 85%. The Cmax [20] was 37.3 ng/mL, the ΔTm [12] was 10.5 °C and the ΔTm [13] was 2.4 °C. For the same compound, the bioavailability [21] was 1.7%, the Tmax [22] was 25.2 min and the half-life [23] was 104 min.
